Measured values of several laboratories.
Compare with care: the assays were run in different laboratories.

SMILES	system	conditions	Tmax
COc1cc(N2CCC(N3CCN(C)CC3)CC2)ccc1Nc1ncnc(Nc2ccccc2S(=O)(=O)C(C)C)n1	human, plasma	oral, 25 mg, multiple doses, patients	2.48 h
Nc1cc(C(F)(F)F)c(-c2cc(N3CCOCC3)nc(N3CCOCC3)n2)cn1	human, plasma	oral, 25 mg/day, patients	1 h
CCc1nc2c(C)cc(N3CCN(CC(=O)N4CC(O)C4)CC3)cn2c1N(C)c1nc(-c2ccc(F)cc2)c(C#N)s1	human, plasma	oral, 1500 mg, fed, healthy volunteers	2 h
CC(=O)Oc1ccccc1C(=O)O	human, plasma	oral, 650 mg, healthy volunteers	2.5 h
COc1ccc([C@@H]2CN(C(=O)[C@@H](O)CO)C[C@@]2(C)[C@@H](C)O)cc1OC1CN(c2ccc(C)cn2)C1	human, plasma	oral, 10 mg, single dose, healthy volunteers	2 h
C[C@@]1(c2cc(NC(=O)c3ccc(C#N)cn3)ccc2F)C=CSC(N)=N1	male human, plasma	oral, 1 mg, single dose	0.75 h
CCCCOC(=O)N1CCN(C(=O)[C@H](CP(=O)(O)O)NC(=O)c2cc(N3CC[C@H](OC)C3)nc(-c3ccccc3)n2)CC1	human, plasma	subcutaneous, 8 mg, single dose	0.667 h
C=CC(=O)N(C)CCOc1c(N)ncnc1-c1cc(F)cc(NC(=O)c2ccc(C3CC3)cc2F)c1C	human, blood	oral, 400 mg, single dose, healthy volunteers	1.24 h
CCc1nc(C(N)=O)c(Nc2ccc(N3CCC(N4CCN(C)CC4)CC3)c(OC)c2)nc1NC1CCOCC1	human, plasma	oral, 120 mg, multiple doses, patients	3.03 h
c1cnc2ccc(Nc3nc(NC4CC4)c4nc[nH]c4n3)cc2c1	human, plasma	oral, 800 mg/m², patients	5 h
CC(C)(C)OC[C@@H]1C(=O)NCCN1C(=O)C[C@H](N)Cc1cc(F)c(F)cc1F	male human, plasma	oral, 5 mg, multiple doses, steady state	2 h
NS(=O)(=O)NCCNc1nonc1C(=NO)Nc1ccc(F)c(Br)c1	human, plasma	oral, 300 mg, multiple doses, twice daily, steady state, patients	2 h
CC(C)(Sc1ccncc1-c1ccc(C#N)c2ccccc12)C(=O)O	male human, plasma	oral, 10 mg, multiple doses, once daily	1 h
C[C@@H](Nc1cc(F)cc(F)c1)c1cc(C(=O)N(C)C)cc2c(=O)cc(N3CCOCC3)oc12	human, plasma	oral, 300 mg, single dose, patients	1.21 h
CC(C)(O)c1ccccc1-c1ccc2[nH]c(/C=C/c3ccc(C(F)(F)F)cc3)nc2c1	male human, plasma	oral, 225 mg, single dose, fasted	2.02 h
O=C(O)C[C@H](O)C[C@H](O)/C=C/c1c(C2CC2)nc2ccccc2c1-c1ccc(F)cc1	human, plasma	oral, 2 mg, single dose, fasted, healthy volunteers, tablet	1.17 h
CC(C)n1cc(C#N)c2cc(-n3cc(C(=O)O)cn3)ccc21	human, plasma	oral, 100 mg, multiple doses, once daily, steady state	2.5 h
COC(=O)N[C@@H](C)CNc1nccc(-c2cn(C(C)C)nc2-c2cc(Cl)cc(NS(C)(=O)=O)c2F)n1	human, plasma	oral, 50 mg, single dose	~1.5 h
C#C[C@]1(COP(=O)(O)OP(=O)(O)OP(=O)(O)O)O[C@@H](n2cnc3c(N)nc(F)nc32)C[C@@H]1O	human, plasma	oral, 200 mg, single dose	6 h
Cn1cc(-c2ccc(S(=O)(=O)[C@@H]3C[C@@H](C(=O)NC4(C#N)CC4)N(C(=O)C4(C(F)(F)F)CC4)C3)c(C(F)(F)F)c2)cn1	human, plasma	oral, 3 mg, single dose, fasted, healthy volunteers	5 h
